Test results taken from ChEMBL document CHEMBL5712920, “The histone methyltransferase inhibitor A-366 enhances hemoglobin expression in erythroleukemia cells upon co-exposure with chemical inducers in culture” (J Biol Res (Thessalon), 2021).

Assays:
[1] = Cytotoxicity against HMBA-stiumulated mouse FLC clone 745 cells assessed as cell viability measured after 48 hrs by Neubauer chamber based microscopic analysis (reference value: 50.563%); format: toxicity; conditions: HMBA-stimulated FLC clone 745 cells, read-out: Activity
[2] = Cytotoxicity against mouse FLC clone 745 cells assessed as reduction in cell viability measured after 48 hrs by Neubauer chamber based microscopic analysis; format: toxicity
[3] = molecular target: Histone-lysine N-methyltransferase EZH2 (Mus musculus) (UniProt Q61188); test: Inhibition of EZH2 in HMBA-stiumulated mouse FLC clone 745 cells assessed as increase in erythroid differentiation at IC50 concentration measured after 72 hrs by benzidine-H2O2 based assay (reference value: 69.6%); format: cell-based
Histone-lysine N-methyltransferase EZH2 (Mus musculus), sequence (Q61188 whole entry): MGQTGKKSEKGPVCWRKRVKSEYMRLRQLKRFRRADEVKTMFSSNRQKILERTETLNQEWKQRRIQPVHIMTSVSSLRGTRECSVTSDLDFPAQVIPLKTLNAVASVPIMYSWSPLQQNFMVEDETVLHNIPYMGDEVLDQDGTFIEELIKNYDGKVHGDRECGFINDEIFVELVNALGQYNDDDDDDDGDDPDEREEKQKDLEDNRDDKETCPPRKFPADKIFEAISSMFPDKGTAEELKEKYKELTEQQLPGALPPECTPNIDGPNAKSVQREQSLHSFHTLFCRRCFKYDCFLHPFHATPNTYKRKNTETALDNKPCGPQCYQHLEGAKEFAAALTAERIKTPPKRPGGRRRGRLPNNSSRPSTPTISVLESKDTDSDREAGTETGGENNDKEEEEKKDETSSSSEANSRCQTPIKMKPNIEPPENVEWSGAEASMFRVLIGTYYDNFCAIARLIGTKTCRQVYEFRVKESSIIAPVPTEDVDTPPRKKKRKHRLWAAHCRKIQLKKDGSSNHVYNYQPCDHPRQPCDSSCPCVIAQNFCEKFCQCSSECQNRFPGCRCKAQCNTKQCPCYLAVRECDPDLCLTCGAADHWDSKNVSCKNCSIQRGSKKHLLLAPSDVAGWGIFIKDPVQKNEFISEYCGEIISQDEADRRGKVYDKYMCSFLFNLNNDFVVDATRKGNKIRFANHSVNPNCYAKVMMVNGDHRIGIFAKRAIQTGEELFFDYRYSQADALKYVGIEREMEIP

[4] = molecular target: Histone-lysine N-methyltransferase EZH2 (Mus musculus) (UniProt Q61188); test: Inhibition of EZH2 in HMBA-stiumulated mouse FLC clone 745 cells assessed as increase in erythroid differentiation at IC50 concentration measured after 96 hrs by benzidine-H2O2 based assay (reference value: 79.45%); format: cell-based
[5] = molecular target: N-lysine methyltransferase SMYD2 (Mus musculus) (UniProt Q8R5A0); test: Inhibition of SMYD2 in HMBA-stiumulated mouse FLC clone 745 cells assessed as increase in erythroid differentiation at IC50 concentration measured after 72 hrs by benzidine-H2O2 based assay (reference value: 69.6%); format: cell-based
N-lysine methyltransferase SMYD2 (Mus musculus), sequence (Q8R5A0 whole entry): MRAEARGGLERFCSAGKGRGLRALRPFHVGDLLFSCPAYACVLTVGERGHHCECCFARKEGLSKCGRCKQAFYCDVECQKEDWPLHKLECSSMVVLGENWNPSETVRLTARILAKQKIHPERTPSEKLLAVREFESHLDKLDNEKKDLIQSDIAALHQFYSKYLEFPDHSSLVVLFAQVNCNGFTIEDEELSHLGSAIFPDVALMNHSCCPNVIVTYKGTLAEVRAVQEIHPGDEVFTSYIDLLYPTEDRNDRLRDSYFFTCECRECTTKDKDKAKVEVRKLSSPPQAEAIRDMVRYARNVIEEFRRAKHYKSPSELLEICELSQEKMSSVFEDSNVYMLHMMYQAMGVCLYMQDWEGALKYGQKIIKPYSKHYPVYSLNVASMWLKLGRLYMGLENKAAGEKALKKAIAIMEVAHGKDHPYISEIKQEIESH

[6] = molecular target: N-lysine methyltransferase SMYD2 (Mus musculus) (UniProt Q8R5A0); test: Inhibition of SMYD2 in HMBA-stiumulated mouse FLC clone 745 cells assessed as increase in erythroid differentiation at IC50 concentration measured after 96 hrs by benzidine-H2O2 based assay (reference value: 79.45%); format: cell-based
[7] = Inhibition of G9a/GLP in HMBA-stiumulated mouse FLC clone 745 cells assessed as increase in erythroid differentiation at IC50 concentration measured after 72 hrs by benzidine-H2O2 based assay (reference value: 69.6%); conditions: condition erythroleukemia
[8] = Inhibition of G9a/GLP in HMBA-stiumulated mouse FLC clone 745 cells assessed as increase in erythroid differentiation at IC50 concentration measured after 96 hrs by benzidine-H2O2 based assay (reference value: 79.45%); conditions: condition erythroleukemia
FLC clone 745 = test: Cytotoxicity against mouse FLC clone 745 cells assessed as reduction in cell viability at IC50 concentration measured up to 96 hrs by Neubauer chamber based microscopic analysis; format: toxicity; conditions: flc clone 745, 96 h
Outline: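 MEL-745 cells treated continuously with compound at its previously determined 48 h IC50, without inducer, for up to 96 h. Total cell number counted daily in a Neubauer chamber. Final DMSO ≤0.2% v/v.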

[9] = molecular target: Histone-lysine N-methyltransferase KMT5B (Mus musculus) (UniProt Q3U8K7); test: Inhibition of SUV420H1 in HMBA-stiumulated mouse FLC clone 745 cells assessed as increase in erythroid differentiation at IC50 concentration measured after 72 hrs by benzidine-H2O2 based assay (reference value: 69.6%); format: cell-based
Histone-lysine N-methyltransferase KMT5B (Mus musculus), sequence (Q3U8K7 whole entry): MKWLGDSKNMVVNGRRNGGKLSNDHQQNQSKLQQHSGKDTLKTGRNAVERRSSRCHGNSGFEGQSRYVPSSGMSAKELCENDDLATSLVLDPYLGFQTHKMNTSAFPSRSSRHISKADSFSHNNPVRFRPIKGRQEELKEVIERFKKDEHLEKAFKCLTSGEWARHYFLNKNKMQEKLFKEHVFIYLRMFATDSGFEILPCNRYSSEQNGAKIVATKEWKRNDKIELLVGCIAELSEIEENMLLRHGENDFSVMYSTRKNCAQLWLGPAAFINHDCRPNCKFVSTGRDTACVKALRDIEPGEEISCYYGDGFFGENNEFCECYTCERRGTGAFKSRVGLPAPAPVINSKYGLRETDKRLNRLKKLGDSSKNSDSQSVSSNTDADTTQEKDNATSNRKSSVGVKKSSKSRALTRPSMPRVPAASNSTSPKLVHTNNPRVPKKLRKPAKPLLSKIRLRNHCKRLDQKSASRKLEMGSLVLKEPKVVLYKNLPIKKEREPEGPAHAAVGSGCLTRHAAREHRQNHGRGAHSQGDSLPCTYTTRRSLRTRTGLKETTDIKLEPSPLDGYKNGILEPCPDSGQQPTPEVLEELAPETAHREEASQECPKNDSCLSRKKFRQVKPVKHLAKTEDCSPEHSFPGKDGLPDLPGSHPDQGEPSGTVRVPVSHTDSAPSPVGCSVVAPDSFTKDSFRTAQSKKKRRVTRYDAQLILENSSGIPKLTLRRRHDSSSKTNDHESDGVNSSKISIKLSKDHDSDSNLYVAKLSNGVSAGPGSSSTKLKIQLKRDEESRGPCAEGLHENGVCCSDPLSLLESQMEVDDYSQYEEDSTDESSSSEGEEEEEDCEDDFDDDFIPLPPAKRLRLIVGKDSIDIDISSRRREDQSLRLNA

[10] = molecular target: Histone-lysine N-methyltransferase KMT5B (Mus musculus) (UniProt Q3U8K7); test: Inhibition of SUV420H1 in HMBA-stiumulated mouse FLC clone 745 cells assessed as increase in erythroid differentiation at IC50 concentration measured after 96 hrs by benzidine-H2O2 based assay (reference value: 79.45%); format: cell-based
[11] = molecular target: Histone-lysine N-methyltransferase, H3 lysine-79 specific (Mus musculus) (UniProt F7CVL0); test: Inhibition of DOT1L in HMBA-stiumulated mouse FLC clone 745 cells assessed as increase in erythroid differentiation at IC50 concentration measured after 96 hrs by benzidine-H2O2 based assay (reference value: 79.45%); format: cell-based
Histone-lysine N-methyltransferase, H3 lysine-79 specific (Mus musculus), sequence (F7CVL0 as listed by the source): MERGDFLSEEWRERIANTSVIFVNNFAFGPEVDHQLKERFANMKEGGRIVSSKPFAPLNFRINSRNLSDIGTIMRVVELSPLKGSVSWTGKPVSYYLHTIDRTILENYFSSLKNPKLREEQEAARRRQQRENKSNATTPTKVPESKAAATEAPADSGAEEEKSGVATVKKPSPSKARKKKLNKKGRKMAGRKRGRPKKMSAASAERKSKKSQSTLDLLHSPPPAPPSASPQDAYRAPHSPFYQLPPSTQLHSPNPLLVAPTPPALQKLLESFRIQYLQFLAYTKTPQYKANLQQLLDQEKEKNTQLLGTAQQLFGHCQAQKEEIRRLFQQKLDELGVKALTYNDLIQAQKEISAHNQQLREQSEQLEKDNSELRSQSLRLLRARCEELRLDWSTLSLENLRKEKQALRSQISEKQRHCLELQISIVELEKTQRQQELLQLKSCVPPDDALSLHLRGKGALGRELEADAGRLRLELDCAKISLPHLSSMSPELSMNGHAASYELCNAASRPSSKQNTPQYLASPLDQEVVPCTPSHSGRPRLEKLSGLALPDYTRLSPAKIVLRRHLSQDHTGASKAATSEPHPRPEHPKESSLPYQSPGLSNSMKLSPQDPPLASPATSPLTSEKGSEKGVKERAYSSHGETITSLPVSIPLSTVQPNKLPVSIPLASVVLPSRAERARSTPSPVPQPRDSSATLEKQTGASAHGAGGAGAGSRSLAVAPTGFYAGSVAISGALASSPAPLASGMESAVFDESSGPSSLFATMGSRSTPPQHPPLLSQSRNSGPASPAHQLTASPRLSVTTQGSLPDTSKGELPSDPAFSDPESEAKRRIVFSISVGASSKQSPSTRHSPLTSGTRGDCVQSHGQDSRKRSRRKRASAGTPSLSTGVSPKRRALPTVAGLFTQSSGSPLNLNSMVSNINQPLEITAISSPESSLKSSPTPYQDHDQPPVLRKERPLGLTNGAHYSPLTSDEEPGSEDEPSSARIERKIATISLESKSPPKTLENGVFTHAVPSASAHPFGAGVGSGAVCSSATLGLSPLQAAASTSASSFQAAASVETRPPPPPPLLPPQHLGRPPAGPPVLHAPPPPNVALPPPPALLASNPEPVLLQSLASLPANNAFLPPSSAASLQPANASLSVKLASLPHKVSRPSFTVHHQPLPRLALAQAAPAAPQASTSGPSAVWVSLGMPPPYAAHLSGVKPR

[12] = molecular target: Histone-lysine N-methyltransferase, H3 lysine-79 specific (Mus musculus) (UniProt F7CVL0); test: Inhibition of DOT1L in HMBA-stiumulated mouse FLC clone 745 cells assessed as increase in erythroid differentiation at IC50 concentration measured after 72 hrs by benzidine-H2O2 based assay (reference value: 69.6%); format: cell-based
[13] = molecular target: Protein arginine N-methyltransferase 3 (Mus musculus) (UniProt Q922H1); test: Inhibition of PRMT3 in HMBA-stiumulated mouse FLC clone 745 cells assessed as increase in erythroid differentiation at IC50 concentration measured after 96 hrs by benzidine-H2O2 based assay (reference value: 79.45%); format: cell-based
Protein arginine N-methyltransferase 3 (Mus musculus), sequence (Q922H1 whole entry): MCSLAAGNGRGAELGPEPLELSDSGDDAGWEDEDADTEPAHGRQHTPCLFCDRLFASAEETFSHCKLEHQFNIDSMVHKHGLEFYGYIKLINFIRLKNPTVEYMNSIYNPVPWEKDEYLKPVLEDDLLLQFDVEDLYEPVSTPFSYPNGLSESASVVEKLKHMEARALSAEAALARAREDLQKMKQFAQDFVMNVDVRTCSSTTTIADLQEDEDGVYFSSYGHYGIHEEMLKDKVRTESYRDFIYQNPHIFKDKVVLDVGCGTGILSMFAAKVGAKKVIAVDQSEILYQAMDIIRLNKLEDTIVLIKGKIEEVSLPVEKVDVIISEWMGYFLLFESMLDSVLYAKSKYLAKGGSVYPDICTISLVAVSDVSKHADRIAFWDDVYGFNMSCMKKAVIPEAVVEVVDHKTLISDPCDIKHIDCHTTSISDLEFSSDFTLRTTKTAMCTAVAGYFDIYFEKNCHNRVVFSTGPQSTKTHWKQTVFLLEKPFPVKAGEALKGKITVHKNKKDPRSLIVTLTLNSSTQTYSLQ

[14] = molecular target: Protein arginine N-methyltransferase 3 (Mus musculus) (UniProt Q922H1); test: Inhibition of PRMT3 in HMBA-stiumulated mouse FLC clone 745 cells assessed as increase in erythroid differentiation at IC50 concentration measured after 72 hrs by benzidine-H2O2 based assay (reference value: 69.6%); format: cell-based

Structure (SMILES) | viability at 48 h [1] [%] | IC50 at 48 h [2] [µM] | other results
CCCc1cc(C)[nH]c(=O)c1CNC(=O)c1cc(-c2ccnc(N3CCN(C)CC3)c2)cc2c1cnn2C(C)C | 20.6 | 2.2 | inhibition [3]: < 1%; inhibition [4]: < 1%
O=C([C@@H](Cc1cccc(C(F)(F)F)c1)NS(=O)(=O)c1cc(F)c2c(c1)CCNC2)N1CCCC1 | 18.7 | 20 | –
CCN(C(=O)CO)[C@H]1CN(/C(=N\C#N)Nc2cccc(OC(F)F)c2)N=C1c1ccc(Cl)c(Cl)c1 | 22.8 | 4.7 | inhibition [5]: 12.7%; inhibition [6]: 22.6%
CCc1cc(C)[nH]c(=O)c1CNC(=O)c1cc(-c2ccc(N3CCN(C(C)C)CC3)nc2)cc2c1cnn2C(C)C | 6.96 | 3.2 | inhibition [3]: < 1%; inhibition [4]: < 1%
COc1cc2c(NC3CCN(C(C)C)CC3)nc(C3CCCCC3)nc2cc1OCCCN1CCCC1 | 7.56 | 0.44 | inhibition (INH) [7]: <1%; inhibition (INH) [8]: <1%; Activity (FLC clone 745): Toxic
Clc1cc2c(NC3CCCC3)nnc(-c3ccncc3)c2cc1Cl | 27.2 | 20 | inhibition [9]: < 1%; inhibition [10]: 19%
COc1cc2c(NC3CCN(C(C)C)CC3)nc(N3CCC(F)(F)CC3)nc2cc1OCCCN1CCCC1 | 4.2 | 1.6 | inhibition (INH) [7]: <1%; inhibition (INH) [8]: <1%; Activity (FLC clone 745): Toxic
CN1CCN(c2ccc(-c3cccc(CN4CCOCC4)c3)cc2NC(=O)c2c[nH]c(=O)cc2C(F)(F)F)CC1 | 7.57 | – | Activity (FLC clone 745): Toxic
CC(C)N(CCCNC(=O)Nc1ccc(C(C)(C)C)cc1)C[C@H]1O[C@@H](n2cc(Br)c3c(N)ncnc32)[C@H](O)[C@@H]1O | 23.9 | 2.3 | inhibition [11]: 6.64%; inhibition [12]: 4.3%
O=C(NCC(=O)N1CCCC1)Nc1ccc2cnccc2c1 | 31.6 | 11 | inhibition [13]: 47.7%; inhibition [14]: 18.9%
Cc1cn(CCN2CCN(c3ccccc3-c3cc(C#N)cc(C(=O)NCCCN4CCCC4)c3)CC2)c2ccccc12 | 16.6 | 0.68 | inhibition [5]: 1.3%; inhibition [6]: 9%
